Data as given in ChEMBL document CHEMBL3763019, “Discovery of benzenesulfonamide derivatives as potent PI3K/mTOR dual inhibitors with in vivo efficacies against hepatocellular carcinoma” (Bioorg Med Chem, 2016).

Experiments:
[1] = Antiproliferative activity against human MOLT4 cells incubated for 48 hrs by sulforhodamine B assay; format: functional; conditions: MOLT-4, 48 h
In short: (§1)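 Run externally by the US National Cancer Institute as part of its 60 human cancer cell line cytotoxicity screen (NCI-60).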

[2] = Antiproliferative activity against human LOXIMVI cells incubated for 48 hrs by sulforhodamine B assay; format: functional; conditions: LOX IMVI; in short: as §1
NCI-H226 = test: Antiproliferative activity against human NCI-H226 cells incubated for 48 hrs by sulforhodamine B assay; format: functional; conditions: NCI-H226, 48 h; in short: as §1
[3] = Antiproliferative activity against human PC3 cells incubated for 48 hrs by sulforhodamine B assay; format: functional; conditions: PC-3, 48 h; in short: as §1
[4] = Antitumor activity against human Bel7404 cells xenografted in BALB/c nude mouse assessed as reduction in tumor volume at 30 mg/kg, po qd for 14 consecutive days relative to control; format: functional, BEL-7404; parameters: scale not given: the % may be the effect or the level left
In short: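 Male BALB/c nude mice carried implanted BEL-7404 tumours and were randomized once tumours reached 100–300 mm³ (about 12 days); there were 6 per treated group and 8 controls. Drug in 5% polysorbate 80/water was given orally once daily for 14 days from day 13. Tumour volume (1/2·a·b·b) and body weight were tracked, with sacrifice on day 29. The read-out was relative tumour volume versus vehicle, reported as mean SE.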

[5] = Antiproliferative activity against human UACC62 cells incubated for 48 hrs by sulforhodamine B assay; format: functional; conditions: UACC-62, 48 h
MDA-MB-231 = test: Cytotoxicity against human MDA-MB-231 cells after 72 hrs by MTT assay; format: functional, cell-based; conditions: MDA-MB-231, 72 h
In short: (§2)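 Log-phase cells at 40,000–50,000 cells/mL in DMEM with 10% FBS and antibiotics were seeded and cultured overnight at 37 °C, 5% CO₂. Compounds were diluted in DMSO/PBS from 10^-4 to 10^-9 M and applied for 72 h. MTT (5 mg/mL stock) was then added for 4 h and absorbance read at 570 nm. IC50 came from nonlinear regression on triplicate wells, averaged.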

[6] = Antiproliferative activity against human UACC257 cells incubated for 48 hrs by sulforhodamine B assay; format: functional; conditions: UACC-257, 48 h
CCRF-CEM = test: Antiproliferative activity against human CCRF-CEM cells incubated for 48 hrs by sulforhodamine B assay; format: functional; in short: as §1
SK-MEL-28 = test: Antiproliferative activity against human SK-MEL-28 cells incubated for 48 hrs by sulforhodamine B assay; format: functional; conditions: SK-MEL-28, 48 h; in short: as §1
[7] = Antiproliferative activity against human OVCAR8 cells incubated for 48 hrs by sulforhodamine B assay; format: functional; conditions: OVCAR-8, 48 h; in short: as §1
K562 = test: Antiproliferative activity against human K562 cells incubated for 48 hrs by sulforhodamine B assay; format: functional; conditions: K562, 48 h; in short: as §1
[8] = Antiproliferative activity against human HOP62 cells incubated for 48 hrs by sulforhodamine B assay; format: functional; conditions: HOP-62, 48 h; in short: as §1
T47D = test: Antiproliferative activity against human T47D cells incubated for 48 hrs by sulforhodamine B assay; format: functional; in short: as §1
SK-MEL-5 = test: Antiproliferative activity against human SK-MEL-5 cells incubated for 48 hrs by sulforhodamine B assay; format: functional; conditions: SK-MEL-5, 48 h; in short: as §1
HT-29 = test: Antiproliferative activity against human HT-29 cells incubated for 48 hrs by sulforhodamine B assay; format: functional; conditions: HT-29, 48 h; in short: as §1
[9] = Cytotoxicity against human HCT116 cells after 72 hrs by MTT assay; format: functional, cell-based; conditions: HCT-116, 72 h; in short: as §2
NCI-H460 = test: Antiproliferative activity against human NCI-H460 cells incubated for 48 hrs by sulforhodamine B assay; format: functional; conditions: NCI-H460, 48 h; in short: as §1
[10] = Antiproliferative activity against human HOP92 cells incubated for 48 hrs by sulforhodamine B assay; format: functional; conditions: HOP-92, 48 h
[11] = Antiproliferative activity against human HL-60(TB) cells incubated for 48 hrs by sulforhodamine B assay; format: functional; conditions: HL-60, 48 h
[12] = target: Phosphatidylinositol 4,5-bisphosphate 3-kinase catalytic subunit delta isoform (Homo sapiens, UniProt O00329); test: Inhibition of PI3K-delta (unknown origin) using PIP2 as substrate incubated for 1 hr by Kinase-Glo luminescent kinase assay
[13] = Antiproliferative activity against human RXF393 cells incubated for 48 hrs by sulforhodamine B assay; format: functional; conditions: RXF 393, 48 h; in short: as §1
[14] = Antiproliferative activity against human OVCAR5 cells incubated for 48 hrs by sulforhodamine B assay; format: functional; conditions: OVCAR-5, 48 h; in short: as §1
A549 = test: Inhibition of insulin-stimulated PI3K in human A549 cells assessed as suppression of AKT phosphorylation at Ser473 after 30 mins by Western blot analysis; format: cell-based
In short: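 A549 cells were insulin-stimulated for 2 h, then exposed to four compound concentrations for 30 min. Lysis was in ice-cold RIPA buffer, protein was quantified by BCA, and lysates were run on 10% SDS-PAGE and transferred to nitrocellulose. Detection was by infrared imaging, with β-actin as loading control.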

[15] = Antiproliferative activity against human UO31 cells incubated for 48 hrs by sulforhodamine B assay; format: functional; conditions: UO-31, 48 h
Malme-3M = test: Antiproliferative activity against human MALME-3M cells incubated for 48 hrs by sulforhodamine B assay; format: functional; in short: as §1
[16] = Antiproliferative activity against human SKOV3 cells incubated for 48 hrs by sulforhodamine B assay; format: functional; conditions: SK-OV-3, 48 h; in short: as §1
[17] = Antiproliferative activity against human OVCAR4 cells incubated for 48 hrs by sulforhodamine B assay; format: functional; conditions: OVCAR-4, 48 h; in short: as §1
[18] = read-out: pLC50 (the source's name) (converted)

Phosphatidylinositol 4,5-bisphosphate 3-kinase catalytic subunit delta isoform, sequence (O00329 whole entry, canonical isoform): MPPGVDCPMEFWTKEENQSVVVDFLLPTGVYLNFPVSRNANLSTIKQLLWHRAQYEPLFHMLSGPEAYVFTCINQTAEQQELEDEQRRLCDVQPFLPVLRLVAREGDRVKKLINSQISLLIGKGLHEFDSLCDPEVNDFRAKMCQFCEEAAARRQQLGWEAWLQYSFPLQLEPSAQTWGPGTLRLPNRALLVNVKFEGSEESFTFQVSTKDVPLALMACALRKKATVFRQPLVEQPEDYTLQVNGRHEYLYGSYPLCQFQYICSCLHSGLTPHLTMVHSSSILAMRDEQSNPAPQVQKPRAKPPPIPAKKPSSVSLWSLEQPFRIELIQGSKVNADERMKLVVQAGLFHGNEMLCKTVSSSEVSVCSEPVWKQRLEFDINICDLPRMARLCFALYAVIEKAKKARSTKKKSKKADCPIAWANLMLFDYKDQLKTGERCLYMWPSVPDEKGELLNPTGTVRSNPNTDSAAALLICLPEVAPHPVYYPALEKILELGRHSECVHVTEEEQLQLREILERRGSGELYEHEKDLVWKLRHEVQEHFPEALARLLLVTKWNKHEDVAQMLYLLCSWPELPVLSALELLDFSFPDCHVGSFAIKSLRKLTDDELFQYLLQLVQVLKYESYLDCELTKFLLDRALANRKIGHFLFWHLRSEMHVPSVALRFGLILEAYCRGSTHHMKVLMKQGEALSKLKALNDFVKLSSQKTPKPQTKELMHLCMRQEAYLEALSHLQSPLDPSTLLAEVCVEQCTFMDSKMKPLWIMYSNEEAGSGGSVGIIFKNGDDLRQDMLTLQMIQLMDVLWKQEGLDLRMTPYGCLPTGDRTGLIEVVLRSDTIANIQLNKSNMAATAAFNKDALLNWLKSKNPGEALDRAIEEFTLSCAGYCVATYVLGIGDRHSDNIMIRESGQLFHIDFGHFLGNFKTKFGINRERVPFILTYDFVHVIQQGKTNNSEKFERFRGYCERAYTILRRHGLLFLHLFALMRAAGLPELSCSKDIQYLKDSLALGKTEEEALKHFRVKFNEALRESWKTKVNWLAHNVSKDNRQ

Q: For `COc1ncc(-c2ccc3nccc(C#CCN4CCN(S(C)(=O)=O)CC4)c3c2)cc1NS(=O)(=O)c1ccc(F)cc1F`, which GI50 [1] is on record?
A: The GI50 was 38 nM.

Q: What about the CC50 [1, 18] of the same compound?
A: Its CC50 is > 100 µM.

Q: And the TGI ([1]; read-out: pTGI (converted))?
A: The TGI was 1150 nM.

Q: What about the GI50 [2] of the same compound?
A: The GI50 was 81.3 nM.

Q: What about the CC50 [2, 18] of the same compound?
A: Its CC50 is 5.62 µM.

Q: And the TGI ([2]; read-out: pTGI (converted))?
A: Its TGI is 1350 nM.

Q: What about the GI50 (NCI-H226) of the same compound?
A: The GI50 was 245 nM.

Q: And the CC50 (NCI-H226; [18])?
A: The CC50 was 7.24 µM.

Q: And the TGI (NCI-H226; read-out: pTGI (converted))?
A: The TGI was 1820 nM.

Q: And the GI50 [3]?
A: Its GI50 is 63.1 nM.

Q: What about the CC50 [3, 18] of the same compound?
A: The CC50 was 36.3 µM.

Q: What about the TGI ([3]; read-out: pTGI (converted)) of the same compound?
A: The TGI was 10.2 µM.

Q: What about the Activity [4] of the same compound?
A: Its Activity is 52%.

Q: What about the GI50 [5] of the same compound?
A: Its GI50 is 33.1 nM.

Q: And the CC50 [5, 18]?
A: The CC50 was 3.24 µM.

Q: What about the TGI ([5]; read-out: pTGI (converted)) of the same compound?
A: The TGI was 282 nM.

Q: What about the IC50 (MDA-MB-231) of the same compound?
A: The IC50 was 1440 nM.

Q: What about the GI50 [6] of the same compound?
A: The GI50 was 38.9 nM.

Q: What about the CC50 [6, 18] of the same compound?
A: Its CC50 is 15.5 µM.

Q: And the TGI ([6]; read-out: pTGI (converted))?
A: The TGI was 603 nM.

Q: What about the GI50 (CCRF-CEM) of the same compound?
A: The GI50 was 148 nM.

Q: And the CC50 (CCRF-CEM; [18])?
A: Its CC50 is > 100 µM.

Q: And the TGI (CCRF-CEM; read-out: pTGI (converted))?
A: The TGI was 2570 nM.

Q: What about the GI50 (SK-MEL-28) of the same compound?
A: Its GI50 is 34.7 nM.

Q: What about the CC50 (SK-MEL-28; [18]) of the same compound?
A: The CC50 was 5.25 µM.

Q: What about the TGI (SK-MEL-28; read-out: pTGI (converted)) of the same compound?
A: The TGI was 1050 nM.

Q: What about the GI50 [7] of the same compound?
A: Its GI50 is 251 nM.

Q: What about the CC50 [7, 18] of the same compound?
A: The CC50 was 67.6 µM.

Q: And the TGI ([7]; read-out: pTGI (converted))?
A: The TGI was 10.7 µM.

Q: What about the GI50 (K562) of the same compound?
A: Its GI50 is 646 nM.

Q: What about the CC50 (K562; [18]) of the same compound?
A: Its CC50 is > 100 µM.

Q: And the TGI (K562; read-out: pTGI (converted))?
A: The TGI was 17 µM.

Q: What about the GI50 [8] of the same compound?
A: The GI50 was < 10 nM.

Q: And the CC50 [8, 18]?
A: Its CC50 is 63.1 µM.

Q: And the TGI ([8]; read-out: pTGI (converted))?
A: Its TGI is 2820 nM.

Q: And the GI50 (T47D)?
A: Its GI50 is < 10 nM.

Q: And the CC50 (T47D; [18])?
A: Its CC50 is > 100 µM.

Q: And the TGI (T47D; read-out: pTGI (converted))?
A: The TGI was 13.5 nM.

Q: And the GI50 (SK-MEL-5)?
A: The GI50 was 195 nM.

Q: What about the CC50 (SK-MEL-5; [18]) of the same compound?
A: The CC50 was 2950 nM.

Q: And the TGI (SK-MEL-5; read-out: pTGI (converted))?
A: The TGI was 550 nM.

Q: What about the GI50 (HT-29) of the same compound?
A: The GI50 was 20.4 nM.

Q: What about the CC50 (HT-29; [18]) of the same compound?
A: Its CC50 is 35.5 µM.

Q: What about the TGI (HT-29; read-out: pTGI (converted)) of the same compound?
A: Its TGI is 1510 nM.

Q: And the IC50 [9]?
A: The IC50 was 930 nM.

Q: And the GI50 (NCI-H460)?
A: Its GI50 is 51.3 nM.

Q: And the CC50 (NCI-H460; [18])?
A: The CC50 was 30.9 µM.

Q: And the TGI (NCI-H460; read-out: pTGI (converted))?
A: Its TGI is 2140 nM.

Q: And the GI50 [10]?
A: The GI50 was 13.8 nM.

Q: And the CC50 [10, 18]?
A: Its CC50 is 58.9 µM.

Q: What about the GI50 [11] of the same compound?
A: The GI50 was 19.5 nM.

Q: And the CC50 [11, 18]?
A: Its CC50 is > 100 µM.

Q: What about the TGI ([11]; read-out: pTGI (converted)) of the same compound?
A: The TGI was 1450 nM.

Q: What about the IC50 [12] of the same compound?
A: Its IC50 is 14 nM.

Q: What about the GI50 [13] of the same compound?
A: The GI50 was 51.3 nM.

Q: And the CC50 [13, 18]?
A: The CC50 was 11.7 µM.

Q: What about the TGI ([13]; read-out: pTGI (converted)) of the same compound?
A: The TGI was 427 nM.

Q: And the GI50 [14]?
A: Its GI50 is 37.1 nM.

Q: And the CC50 [14, 18]?
A: The CC50 was 60.3 µM.

Q: What about the TGI ([14]; read-out: pTGI (converted)) of the same compound?
A: Its TGI is 16.2 µM.

Q: And the inhibition (A549)?
A: Its inhibition is “Dose-dependent effect”.

Q: What about the GI50 [15] of the same compound?
A: The GI50 was 31.6 nM.

Q: What about the CC50 [15, 18] of the same compound?
A: The CC50 was 39.8 µM.

Q: What about the TGI ([15]; read-out: pTGI (converted)) of the same compound?
A: The TGI was 11.7 µM.

Q: And the GI50 (Malme-3M)?
A: The GI50 was 19.9 nM.

Q: What about the CC50 (Malme-3M; [18]) of the same compound?
A: Its CC50 is 33.9 µM.

Q: What about the TGI (Malme-3M; read-out: pTGI (converted)) of the same compound?
A: The TGI was 324 nM.

Q: And the GI50 [16]?
A: The GI50 was 17.4 nM.

Q: What about the CC50 [16, 18] of the same compound?
A: The CC50 was 33.9 µM.

Q: And the TGI ([16]; read-out: pTGI (converted))?
A: Its TGI is 229 nM.

Q: And the GI50 [17]?
A: The GI50 was 257 nM.

Q: And the CC50 [17, 18]?
A: Its CC50 is 46.8 µM.

Q: And the TGI ([17]; read-out: pTGI (converted))?
A: The TGI was 11.5 µM.
